Data reported in PMC5774851 (Journal of medicinal chemistry, 2016).

Assays:
[1] = tested on: Slc3a1 knockout male mice; assay: In vivo activity in genetic mouse model of cystinuria; settings: 29.3 μmol/kg daily gavage for 4 weeks
Method in brief: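 Male Slc3a1 knockout mice in groups of six or seven received test compound at 29.3 μmol/kg by daily oral gavage for 4 weeks. Seven controls got water only. Read-out was the fraction of mice in each group that formed stones.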

[2] = L-cystine diamides in mouse urine after oral dosing; type: in vivo; settings: mice, daily gavage 29.3 μmol/kg, micromolar concentrations in urine
[3] = Chemical stability in pH 7.4 phosphate buffered saline at 37 °C by LC-MS; type: physicochemical
Method in brief: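 Test compound incubated in pH 7.4 phosphate-buffered saline at 37 °C. Loss of parent compound followed over time by LC-MS, and half-life taken from its disappearance.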

[4] = In situ AFM measurement of L-cystine crystal step velocities; settings: aqueous 2 mM L-cystine; for V/V0 normalized step velocity @ 15 μM: 15 μM inhibitor; for V/V0 normalized step velocity @ 30 μM: 30 μM inhibitor; for V/V0 normalized step velocity @ 45 μM: 45 μM inhibitor
[5] = cited from earlier work
[6] = tested on: Slc3a1 knockout male mice; settings: knockout mouse model of cystinuria, previous study; cited from earlier work

SMILES | Effectiveness in preventing stone formation [1] | Oral bioavailability (found in urine after oral dosing) [2] | half-life [3] [days] | V/V0 normalized step velocity @ 15 μM [4] | V/V0 normalized step velocity @ 30 μM [4] | V/V0 normalized step velocity @ 45 μM [4] | Reported equilibrium concentration of L-cystine [5] [mM] | Concentration of L-cystine in the supernatant in the absence of inhibitor (Fluorescence assay; water, 25 °C, 72 h) | Effect on stone size and stone burden [6] | Effect on the number of mice that formed stones [6] | Ratio (improvement in potency over the control CDME) (Fluorescence assay; EC2x ratio vs CDME)
Cl.Cl.N[C@@H](CSSC[C@H](N)C(=O)N1CCOCC1)C(=O)N1CCOCC1 [Compound 1a, L-Cystine bismorpholide] | ineffective | orally bioavailable | 19.8 | 0.44–0.65 | 0.34–0.58 | 0.29–0.53 | – | – | – | – | –
CN1CCN(C(=O)[C@@H](N)CSSC[C@H](N)C(=O)N2CCN(C)CC2)CC1.Cl.Cl.Cl.Cl [Compound 1b, L-cystine bis(N′-methylpiperazide)] | effective | orally bioavailable | 46.2 | 0.52–0.66 | 0.32–0.50 | 0.30–0.40 | – | – | – | – | –
N[C@@H](CSSC[C@H](N)C(=O)O)C(=O)O [L-cystine] | – | – | – | – | – | – | 0.7 | approximately 1 mM | – | – | –
COC(=O)[C@@H](N)CSSC[C@H](N)C(=O)OC [CDME, L-cystine dimethyl ester, reference compound] | – | – | ~0.113 | 0.4–0.65 | 0.27–0.54 | 0.21–0.48 | – | – | effective in reducing stone size and stone burden | no effect | 1.0
